Measurements reported in ChEMBL document CHEMBL1122366, “Potential antiatherosclerotic agents. 3. Substituted benzoic and non benzoic acid analogues of cetaben” (1983).
Values joined by “and” are separate entries in the source; they are usually repeats but may differ in a detail not shown here. Identical values can stand only once.

Key:
[1] = biological target: T1, Sterol O-acyltransferase 1 (Rattus norvegicus) (UniProt O70536); test: In vitro inhibition of acyl coenzyme A:cholesterol acyltransferase; design: concentration or dose not given beside the values; conditions: concentration not given here
T1 sequence (whole entry): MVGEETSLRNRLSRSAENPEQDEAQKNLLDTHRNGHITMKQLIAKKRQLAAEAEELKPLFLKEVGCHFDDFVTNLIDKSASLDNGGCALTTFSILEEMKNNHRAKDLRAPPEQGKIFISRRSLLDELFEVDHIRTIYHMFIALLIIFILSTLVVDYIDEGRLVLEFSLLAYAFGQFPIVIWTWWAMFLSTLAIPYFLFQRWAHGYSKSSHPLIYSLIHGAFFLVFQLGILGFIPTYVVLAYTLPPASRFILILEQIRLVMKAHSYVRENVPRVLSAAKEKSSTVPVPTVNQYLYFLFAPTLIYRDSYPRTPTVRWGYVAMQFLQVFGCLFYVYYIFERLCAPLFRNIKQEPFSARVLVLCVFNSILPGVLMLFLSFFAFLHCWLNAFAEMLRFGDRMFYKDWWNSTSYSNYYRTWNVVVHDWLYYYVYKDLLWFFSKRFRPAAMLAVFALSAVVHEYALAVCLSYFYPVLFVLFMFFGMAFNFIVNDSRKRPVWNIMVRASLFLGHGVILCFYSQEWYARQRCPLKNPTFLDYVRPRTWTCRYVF
Summary of the method: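 Enzyme fatty acyl-CoA:cholesterol acyltransferase (ACAT), assayed in vitro at a single drug concentration of 5.2 μg/mL. The value is the mean percent inhibition of enzyme activity.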

Rattus norvegicus [2] = test: In vivo sterol lowering activity when dosed as 0.03 % of the diet; format: functional
Summary of the method: (§1)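 Normal rats were dosed in the diet. Serum sterol and triglyceride levels were measured and expressed as the mean percent of control values. Significance versus control was reported at p < 0.05, 0.01 and 0.001.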

Rattus norvegicus [3] = test: In vivo sterol lowering activity when dosed as 0.01 % of the diet; format: functional; summary of the method: as §1
Rattus norvegicus [4] = test: In vivo sterol lowering activity at dose of 0.10 % of the diet; format: functional; summary of the method: as §1
Rattus norvegicus [5] = test: In vivo triglyceride lowering activity when dosed at 0.03 % of the diet; format: functional; summary of the method: as §1
Rattus norvegicus [6] = test: In vivo triglyceride lowering activity dosed at 0.10 % of the diet.; format: functional; summary of the method: as §1
Rattus norvegicus [7] = test: In vivo triglyceride lowering activity when dosed as 0.01 % of the diet; format: functional; summary of the method: as §1

Row | SMILES | inhibition [1] [%] | serum sterol level, percent of control (Rattus norvegicus [2]) | serum sterol level, % of control (Rattus norvegicus [3]) | serum sterol level, percent of control (Rattus norvegicus [4]) | serum triglyceride level, percent of control (Rattus norvegicus [5]) | serum triglyceride, percent of control (Rattus norvegicus [6]) | serum triglyceride level, percent of control (Rattus norvegicus [7]) | Diet (Rattus norvegicus [5]) [%]
1 | CCCCCCCCCCCCCCCCNc1ccc(C(=O)SCCO)cc1 | 1 | <86% | <87% | <84% | 74% | <59% | 70% | 
2 | CCCCCCCCCCCCCCCCNc1ccc(C2=NCCO2)cc1 | 0 | 100% | 100% | 86% | 94% | 76% | 103% | 
3 | CCCCCCCCCCCCCCCCNc1ccc(C(=O)O)c(OCCCCCCCCCCCCCCCC)c1 | 6 | 99% | 90% | 95% | 82% | 84% | 126% | 
4 | CCCCCCCCCCCCCCCCNc1ccc(C(=O)Oc2ccc(Cl)cc2)cc1 | 0 | <86% | 94% | 91% | 85% | 83% | 91% | 
5 | CCCCCCCCCCCCCCCCNc1ccc(C(=O)NS(=O)(=O)c2ccc(N)cc2)cc1 | 14 | 89% | 93% | 105% | 87% | 111% | 78% | 
6 | CCCCCCCCCCCCCCCCN(CC(=O)OCC)c1ccc(C(=O)OC)cc1 | 12 | 100% | 106% | 104% | 97% | 104% | 113% | 
7 | CCCCCCCCCCCCCCCCNc1ccc(CCCC(=O)O)cc1 | < 32 | 95% | 100% | 97% | <61% | <51% | <68% | 
8 | CCCCCCCCCCCCCCCCNc1ccc(C(=O)O)c(F)c1 | 57 | <77% | 93% | <75% | 79% | <40% | 77% | 
9 | CCCCCCCCCCCCCCCCNc1ccc(C(=O)OC2CCCCO2)cc1 (stereo unspecified) | 0 | <76% | 91% | <74% |  | <54% | 108% | 98
10 | CCCCCCCCCCCCCCCCNc1ccc(C(=O)CC#N)cc1 | < 22 | 104% | 107% | 115% | 140% | 130% | 132% | 
11 | CCCCCCCCCCCCCCCCNc1ccc(C(=O)NC(C)(C)C(=O)O)cc1 | 13 | 95% | 89% | 88% | 90% | 83% | 84% | 
12 | CCCCCCCCCCCCCCCCNc1ccc(C(=O)[O-])c(C(=O)[O-])c1.[Na+].[Na+] | 63 | 105% | 100% | 101% | 85% | <67% | 110% | 
13 | CCCCCCCCCCCCCCCCNc1ccc(C(=O)NC(=O)c2ccccc2)cc1 | 0 | <80% | 91% | <75% | <66% | <58% | 76% | 
14 | CCCCCCCCCCCCCCCCNc1ccc(C(=O)NS(=O)(=O)c2ccccc2)cc1 | < 22 | <84% | 88% | <67% | <55% | <36% | 86% | 
15 | Br.CCCCCCCCCCCCCCCCNc1ccc(OC(C)=O)cc1 | 12 | 95% | 92% | 91% | 146% | 117% | 108% | 
16 | CCCCCCCCCCCCCCCCNc1ccc(C(=O)NNC(C)=O)cc1 | 21 | <83% | 93% | 91% | <74% | <66% | 75% | 
17 | CCCCCCCCCCCCCCCCNc1ccc(C(=O)CC(=O)O)cc1 | < 28 | 100% | 105% | 104% | 90% | 100% | 80% | 
18 | CCCCCCCCCCCCCCCCNc1ccc(C(=O)CC(=O)OCC)cc1 | 2 | <83% | 105% | <85% | <53% | <30% | 71% | 
19 | CCCCCCCCCCCCCCCCNc1ccc(C(=O)C(C(=O)OCC)C(=O)OCC)cc1 | 9 | 96% | 100% | <87% | <66% | <59% | <68% | 
20 | CCCCCCCCCCCCCCCCNc1ccc(C(=O)Nc2ccc(C(=O)O)cc2)cc1 | 12 | <87% | 95% | 100% | 121% | 103% | 85% | 
21 | CCCCCCCCCCCCCCCCNc1ccc(C(=O)NS(=O)(=O)c2ccc([N+](=O)[O-])cc2)cc1 | < 43 | 94% | 105% | <82% | <79% | 108% | 92% | 
22 | CCCCCCCCCCCCCCCCNc1ccc(C(=O)OCCN(C)C)cc1.Cl |  | <92% | 99% | 92% | 73% | <59% | 77% | 
23 | CCCCCCCCCCCCCCCCNc1ccc(C(=O)C[S+](C)[O-])cc1 (stereo unspecified) | 6 | 95% | 95% |  | <55% |  | <64% | 
24 | CCCCCCCCCCCCCCCCNc1ccc(C(=O)O)cc1Br |  | 100% and 99% | 92% and 101% | 93% and 97% | 96% and 99% | 91% and 100% | 95% and 104% | 
25 | CCCCCCCCCCCCCCCCNCc1ccc(C(=O)O)cc1 |  | <89% | 97% | <88% | 91% | 96% | 86% | 
26 | CCCCCCCCCCCCCCCCNc1ccc(C(=O)O)c(Cl)c1 |  | 95% | 100% | 95% | 109% | 101% | 113% | 
